Measurements reported in ChEMBL document CHEMBL1158901, “Chemical constituents of Garcinia fusca: structure elucidation of eight new xanthones and their cancer chemopreventive activity” (J Nat Prod, 2003).

Key:
[1] = Cytotoxicity against human Raji cells assessed as cell viability at 32 nmol after 48 hrs by trypan blue assay; format: cell-based; settings: read-out: Activity
In short: (§1)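 Raji cells grown to 10^6 cells/mL, pelleted and resuspended in RPMI 1640 with 10% FCS containing 4 mM n-butyric acid and 32 pmol TPA (20 ng/mL). Test compound added in DMSO at 32, 3.2 or 0.32 nmol (footnote also defines 16 nmol as 500 mol ratio). Incubated 48 h at 37 °C. Viable cells counted by Trypan Blue on a hemocytometer.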

[2] = Cytotoxicity against human Raji cells assessed as cell viability at 16 nmol after 48 hrs by trypan blue assay; format: cell-based; settings: read-out: Activity; in short: as §1
Raji [3] = test: TPA-induced EBV-early antigen activation in human Raji cells at 16 nmol after 48 hrs relative to TPA; settings: human gammaherpesvirus 4
Raji [4] = test: TPA-induced EBV-early antigen activation in human Raji cells at 0.32 nmol after 48 hrs relative to TPA; settings: human gammaherpesvirus 4
Raji [5] = test: TPA-induced EBV-early antigen activation in human Raji cells at 32 nmol after 48 hrs relative to TPA; settings: human gammaherpesvirus 4
[6] = Cytotoxicity against human Raji cells assessed as cell viability at 3.2 nmol after 48 hrs by trypan blue assay; format: cell-based; settings: read-out: Activity; in short: as §1
Raji [7] = test: TPA-induced EBV-early antigen activation in human Raji cells at 3.2 nmol after 48 hrs relative to TPA; settings: human gammaherpesvirus 4
[8] = Inhibition of TPA-induced EBV-early antigen activation in human Raji cells per 32 pmol TPA after 48 hrs; format: cell-based, human gammaherpesvirus 4
In short: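 EBV-EA induction in Raji cells by 4 mM n-butyric acid plus 32 pmol TPA in RPMI 1640/10% FCS, 37 °C for 48 h, with compound at mol ratios to TPA of 10 to 1000. EA-positive cells counted blind, ≥500 per assay, relative to TPA-only control. IC50 is the mol ratio to TPA giving 50% inhibition, estimated by probit transformation.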

[9] = Cytotoxicity against human Raji cells assessed as cell viability at 0.32 nmol after 48 hrs by trypan blue assay; format: cell-based; settings: read-out: Activity; in short: as §1

| IC50 [8] [molar ratio] | Compound | viability at 48 h, 32 nmol [1] [%] | viability at 48 h, 16 nmol [2] [%] | EBV-EA activation (Raji [3]) [%] | EBV-EA activation (Raji [4]) [%] | EBV-EA activation (Raji [5]) [%] | viability at 48 h, 3.2 nmol [6] [%] | EBV-EA activation (Raji [7]) [%] | viability at 48 h, 0.32 nmol [9] [%] |
| --- | --- | --- | --- | --- | --- | --- | --- | --- | --- |
| 270 | COc1cc2oc3cc(O)c(OC)c(CC=C(C)C)c3c(=O)c2c(O)c1CC=C(C)C | 70 | > 80 | 20.5 | 90.4 | 0 | > 80 | 62.6 | > 80 |
| 210 | COc1c(O)c(CC=C(C)C)c2oc3cc(O)c(CC=C(C)C)c(O)c3c(=O)c2c1CC=C(C)C | 70 | > 80 | 16.3 | 83.8 | 0 | > 80 | 59.2 | > 80 |
| 400 | CC1=C(/C=C/C(C)=C/C=C/C(C)=C/C=C/C=C(C)/C=C/C=C(C)/C=C/C2=C(C)CCCC2(C)C)C(C)(C)CCC1 [BETA CAROTENE] | – | – | 34.3 | 100 | 9.1 | – | 82.7 | – |
| 320 | COc1c(O)cc2oc3cc(O)c(CC=C(C)C)c(O)c3c(=O)c2c1C/C=C(\C)CCC=C(C)C [COWANIN] | 70 | > 80 | 33.6 | 95.8 | 0 | > 80 | 71.6 | > 80 |
| 310 | COc1c(O)cc2oc3cc(O)c(C/C=C(/C)CO)c(O)c3c(=O)c2c1C/C=C(\C)CCC=C(C)C [COWANOL] | 70 | > 80 | 30.5 | 93.1 | 0 | > 80 | 69.6 | > 80 |
| 398 | COc1cc2c(=O)c3c(O)c(C/C=C(\C)CCC=C(C)C)c(O)cc3oc2cc1O [COWAXANTHONE] | 70 | > 80 | 40.6 | 97.5 | 0 | > 80 | 76.6 | > 80 |
| 220 | COc1c(O)cc2oc3cc(O)c(CC=C(C)C)c(O)c3c(=O)c2c1CC=C(C)C [MANGOSTIN] | 70 | > 80 | 19.1 | 89.2 | 0 | > 80 | 60 | > 80 |
| 340 | COc1c(O)cc2oc3cc(O)cc(O)c3c(=O)c2c1C/C=C(\C)CCC=C(C)C [RUBRAXANTHONE] | 70 | > 80 | 39.5 | 96.8 | 0 | > 80 | 74.1 | > 80 |

| Compound | IC50 [8] [molar ratio] | viability at 48 h, 32 nmol [1] [%] | viability at 48 h, 16 nmol [2] [%] | EBV-EA activation (Raji [3]) [%] | EBV-EA activation (Raji [4]) [%] | EBV-EA activation (Raji [5]) [%] | viability at 48 h, 3.2 nmol [6] [%] | EBV-EA activation (Raji [7]) [%] | viability at 48 h, 0.32 nmol [9] [%] |
| --- | --- | --- | --- | --- | --- | --- | --- | --- | --- |
| CC(C)=CCC/C(C)=C/Cc1c(O)c(O)cc2oc3cc(O)c(CC=C(C)C)c(O)c3c(=O)c12 [NORCOWANIN] | 315 | 70 | > 80 | 31.9 | 94.2 | 0 | > 80 | 70.1 | > 80 |
